Sampled rows, rich in hits. Any-hit rate of the full collection: about 3.1%.
RBBP9 inh: human RBBP9 inhibitors, primary screen, biochemical, fluorescence polarization, FP-Rh probe, HTS; Serine hydrolase RBBP9 (Homo sapiens), O75884; recombinant RBBP9; inhibition, % at 7.94 µM; 0.2% of 220,000 active;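 active = inhibition above the campaign mean of all tested compounds plus 3 SD, cut at about 14% in these data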
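system = RBBP9 protein | input = RBBP9 at 2.5 µM in dispensed solution, before mixing | measured by = fluorescence polarization (mP), excitation 525 nm, emission 598 nm | incubation = enzyme-compound preincubation 30 min, then probe labeling 45 min, 25 °C | buffer or medium = Tris-NaCl-Pluronic buffer, pH 8.0 | compound = single dose 7.94 µM | also added = FP-Rh probe, 375 nM dispensing solution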
UHRF1 binding: UHRF1 methylated DNA binding inhibitors, primary screen, counter-screen for MBD2 inhibitor project, biochemical, TR-FRET, human UHRF1, single concentration | E3 ubiquitin-protein ligase UHRF1 (Homo sapiens), Q96T88 | UHRF1 binding to methylated oligo | inhibition, % at 4.4 µM | 0.75% of 370,000 active | AID 687016, 2013; in the data active = inhibition above about 21%;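 also: UHRF1 SRA domain binding a hemimethylated CpG hairpin DNA probe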
PRMT1 FP inh: PRMT1 methyltransferase inhibitors, primary screen, biochemical, fluorescence polarization | Protein arginine N-methyltransferase 1 (Homo sapiens), Q99873 | recombinant PRMT1, activity-based probe fluorescence polarization | inhibition, % at 2.79 µM | 1.3% of 370,000 active | AID 652257, 2013;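 active = inhibition above about 21% made by adding two undisclosed values, limit read from the data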
LEDGF integ inh: blockers of LEDGF/p75-dependent integrase strand transfer – biochemical, TR-FRET, high throughput, primary screen; inhibition, % at 3.7 µM; 0.64% of 370,000 active; TR-FRET IN-LEDGF/p75 DNA integration, Eu/Cy5;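 active = inhibition above the screen-wide mean plus 3 SD, cut at about 13% in these data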;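 also: signal is the Cy5 over europium emission ratio at 671 and 618 nm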
ABHD5-PLIN5 inh: ABHD5-PLIN5 interaction inhibitors, primary screen, cell lysate, split luciferase complementation, luminescence. 0.78% of 360,000 active. inhibition, % at 4 µM. Split G. princeps luciferase complementation, 4 h. Perilipin-5 (Homo sapiens) + 1-acylglycerol-3-phosphate O-acyltransferase ABHD5 (Homo …;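 active = inhibition above the mean inhibition across every tested compound plus 3 SD, cut at about 22% in these data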
MBD2 inh: inhibitors of MBD2 binding to methylated DNA, primary screen, biochemical, TR-FRET, DNA-binding domain, human | MBD2 binding to methylated oligonucleotide | inhibition, % at 4.4 µM | 0.31% of 370,000 active | AID 686964, 2013; in the data active = inhibition above about 13%
PRMT1 confirm: PRMT1 methyltransferase inhibitors, confirmation, biochemical, fluorescence polarization, triplicate; inhibition, % at 2.79 µM; 42% of 3,300 active; recombinant His-PRMT1, activity-based probe fluorescence polarization; shares compounds with PRMT1 FP inh;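 active = mean inhibition across replicates above the hit cutoff derived for the earlier primary screen, cut at about 22% in these data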
Large screens that a line does not name were inactive (follow-up assays come after a bar, where shown).

C[C@@H]1COc2cc(F)ccc2S(=O)(=O)N1C	none (no result: RBBP9 inh, ABHD5-PLIN5 inh)
CC(=O)CC[C@H]1CC[C@]2(CCCN(C(=O)C3CCCCC3)C2)O1	none (no result: RBBP9 inh, ABHD5-PLIN5 inh)
Cn1ccnc1C(O)c1cc(C(C)(C)C)c(O)c(C(C)(C)C)c1 (stereo not drawn)	PRMT1 FP inh 36.6 | PRMT1 confirm inactive
COc1ccc(N2CCN(CCC(=O)c3ccc4ccccc4c3)CC2)cc1	PRMT1 FP inh 44 (no result: RBBP9 inh) | PRMT1 confirm 28
O=C1C2C3C=CC(C3=C3CCCCC3)C2C(=O)N1Cc1ccccc1 (stereo not drawn)	PRMT1 FP inh 36 | PRMT1 confirm inactive
CCc1nc(SCC(=O)c2cc(C)ccc2C)n[nH]1	none
O=C(NCCCc1ccccc1)[C@H](Cc1ccccc1)NC1(C(=O)NCCc2c[nH]c3ccccc23)CCOCC1	none (no result: RBBP9 inh, ABHD5-PLIN5 inh)
Cc1cc(NC(=O)c2ccc3nc(C)sc3c2)no1	PRMT1 FP inh 31 | PRMT1 confirm inactive
COc1ccccc1-[n+]1c(C)cc(/C=C2\Sc3ccccc3N2C)cc1C	PRMT1 FP inh 25.5 | PRMT1 confirm inactive
Cc1cccc(CSc2nc3c(c(=O)[nH]2)CCC3)c1	none
CCOc1ccc(/C=N/NC(=O)c2cc(-c3ccco3)nc3ccccc23)cc1	none
O=C(CSC1=NCCN1)Nc1ccccc1[N+](=O)[O-]	PRMT1 FP inh 55 | PRMT1 confirm inactive
O=C(CN1C(=O)C2CCCCN2C(=O)c2ccccc21)N1CCCC1 (stereo not drawn)	none (no result: RBBP9 inh, ABHD5-PLIN5 inh)
COc1c2occc2cc2ccc(=O)oc12	none
CCOC(=O)c1[nH]c(=S)n(-c2ccccc2)c1C(=O)OCC	PRMT1 FP inh 48 (no result: RBBP9 inh) | PRMT1 confirm inactive
COc1ccc(-n2c(COc3ccc(C)cc3)nnc2SCC(=O)c2ccc(-c3ccccc3)cc2)cc1	none (no result: RBBP9 inh, ABHD5-PLIN5 inh)
Cc1ccc(NC(=O)CSC2=NCCN2)cc1	PRMT1 FP inh 32 | PRMT1 confirm inactive
CC(=O)Nc1ccc(SCC(=O)c2c(N)n(Cc3ccccc3)c(=O)n(C)c2=O)cc1	PRMT1 FP inh 25.4 | PRMT1 confirm inactive
Cc1ccc(C2=NC3(CCCC3)N=C2SCC(=O)Nc2ccc3c(c2)OCCO3)cc1	PRMT1 FP inh 55 | PRMT1 confirm 47
CC(C)c1csc(CN2CCC(C(=O)Nc3cccc(-c4ccco4)c3)CC2)n1	PRMT1 FP inh 27 (no result: RBBP9 inh) | PRMT1 confirm inactive
COc1ccc2cc(C(c3nnnn3C(C)(C)C)N3CCSCC3)c(=O)[nH]c2c1 (stereo not drawn)	PRMT1 FP inh 34 | PRMT1 confirm inactive
CCN1CCN(C(=S)c2ccc(OC)cc2)CC1	PRMT1 FP inh 48 | PRMT1 confirm 37
CCCCCc1ccc(OCCCC[n+]2ccccc2)c(CCCCC)c1	none (no result: UHRF1 binding, PRMT1 FP inh, LEDGF integ inh, MBD2 inh)
CCOC(=O)N1C(=O)C[C@](Sc2ccc(OC)cc2)(C(=O)N2CCN(C(C)=O)CC2)[C@H]1c1ccc(OC)cc1	PRMT1 FP inh 54 (no result: RBBP9 inh, ABHD5-PLIN5 inh) | PRMT1 confirm 46
CCN=C1SC(CC(=O)NCc2ccccc2)C(=O)N1CC (stereo not drawn)	PRMT1 FP inh 78 | PRMT1 confirm inactive
O=C(Nc1cccc([N+](=O)[O-])c1)N1CCCCCC1	none (no result: RBBP9 inh)
CC(C)CC(=O)/C(=C/c1ccc(N(C)C)cc1)n1cncn1	none (no result: RBBP9 inh)
CCOc1ccccc1NC(=O)CSc1c(C)n[nH]c1C	PRMT1 FP inh 25 | PRMT1 confirm inactive
O=S(=O)(NCc1ccccn1)c1ccc2ccccc2c1	none (no result: RBBP9 inh)
COc1ccc(CNC(=O)O[C@H]2CC[C@@]34CCCN3C(=O)CCC[C@H]4[C@H]2C)cc1OC	none (no result: RBBP9 inh, ABHD5-PLIN5 inh)
